We go through seven compounds from ChEMBL document CHEMBL3046492, “Synthesis, insecticidal, and acaricidal activities of novel 2-aryl-pyrrole derivatives containing ester groups” (2008).

≈ marks a conversion by molar mass, not a printed value.

Common to all, as to format: functional
The test system of experiment [1] is Plutella xylostella. In words: Insecticidal activity against second-instar larval stage of Plutella xylostella (diamondback moth) in fresh cabbage leaves assessed as mortality treated for 15 secs before larval infestation by leaf disk assay. The conditions noted are these: foliar.
Experiment [2] deals with Tetranychus cinnabarinus. As to the kind of experiment: Acaricidal activity against adult Tetranychus cinnabarinus (carmine spider mite) in sieva bean plants assessed as mortality at 200 mg/kg treated for 3 secs measured after 2 days. The conditions noted are these: 48 h.
In experiment [3] the test system is Nephotettix cincticeps. In words: Toxic ratio, ratio of Chlorfenapyr LC50 to compound LC50 for third-instar larval stage of Nephotettix cincticeps (green rice leafhopper) measured after 48 hr by seedling-dipping method.
Experiment [4] deals with Plutella xylostella. As to the kind of experiment: Toxic ratio, ratio of Chlorfenapyr LC50 to compound LC50 for second-instar larval stage of Plutella xylostella (diamondback moth) by leaf disk assay.
The subject of experiment [5] is Nephotettix cincticeps. In words: Insecticidal activity against third instar larval stage of Nephotettix cincticeps (green rice leafhopper) in rice seedlings assessed as mortality treated for 15 secs before larval infestation measured after 48 hr by seedling-dipping method.
The test system of experiment [6] is Culex pipiens pallens. As to the kind of experiment: Insecticidal activity against fourth-instar larval stage of Culex pipiens pallens (mosquito) assessed as mortality at 0.10 mg/kg at 25 +/-1 degC after 2 days. The conditions noted are these: 48 h. The method, boiled down:
(§1)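 Test solutions were prepared by adding 1 mL of each concentrated dilution to 99 mL water. Bioassays were run at 25 ± 1 °C on laboratory-reared insects.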

In experiment [7] the test system is Mythimna separata. As to the kind of experiment: Insecticidal activity against fourth-instar larval stage of Mythimna separata (Oriental armyworm) in compound pretreated corn leaves assessed as mortality at 5 mg/kg at 25 +/-1 degC measured after 2 days.
Experiment [8] has as its system Tetranychus cinnabarinus. As to the kind of experiment: Toxic ratio, ratio of Chlorfenapyr LC50 to compound LC50 for adult two spot Tetranychus cinnabarinus (carmine spider mite) measured after 24 hr by slide immersion method.
The test system of experiment [9] is Tetranychus cinnabarinus. As to the kind of experiment: Acaricidal activity against adult two spot Tetranychus cinnabarinus (carmine spider mite) assessed as mortality at 25 +/-2 degC treated for 10 secs measured after 24 hr by slide immersion method. In short, it runs like this:
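Thirty adult female mites were fixed dorsally on double-sided tape on a slide with a small brush. Slides were immersed and shaken for 10 s in diluted test solution, and excess liquid was removed. Slides were then held at 25 ± 2 °C in a Petri dish with moist filter paper. Dead mites were counted at 24 h. There were 3 replicates of 30 mites each, with chlorfenapyr as standard. LC50 was obtained by Finney probit analysis.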

In experiment [10] the test system is Aphis fabae. In words: Toxic ratio, ratio of Chlorfenapyr LC50 to compound LC50 for apterous adult stage of Aphis fabae (black bean aphids) measured after 48 hr.
Experiment [11] deals with Tetranychus cinnabarinus. In words: Acaricidal activity against adult Tetranychus cinnabarinus (carmine spider mite) in sieva bean plants assessed as mortality at 50 mg/kg treated for 3 secs measured after 2 days. Conditions: 48 h.
For experiment [12], the system named is Mythimna separata. In words: Insecticidal activity against fourth-instar larval stage of Mythimna separata (Oriental armyworm) in compound pretreated corn leaves assessed as mortality at 20 mg/kg at 25 +/-1 degC measured after 2 days.
For experiment [13], the system named is Tetranychus cinnabarinus. As to the kind of experiment: Acaricidal activity against adult Tetranychus cinnabarinus (carmine spider mite) in sieva bean plants assessed as mortality at 100 mg/kg treated for 3 secs measured after 2 days. The conditions noted are these: 48 h.
In experiment [14] the test system is Culex pipiens pallens. In words: Insecticidal activity against fourth-instar larval stage of Culex pipiens pallens (mosquito) assessed as mortality at 0.25 mg/kg at 25 +/-1 degC after 2 days. Conditions: 48 h. In short, it runs like this: as §1
In experiment [15] the test system is Culex pipiens pallens. As to the kind of experiment: Insecticidal activity against fourth-instar larval stage of Culex pipiens pallens (mosquito) assessed as mortality at 0.50 mg/kg at 25 +/-1 degC after 2 days. Conditions: 48 h. The method, boiled down: as §1
Experiment [16] has as its system Aphis fabae. As to the kind of experiment: Insecticidal activity against apterous adult stage of Aphis fabae (black bean aphids) in soybean tender shoots assessed as mortality treated for 5 secs measured after 48 hr. The method, boiled down:
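This was a slightly modified FAO dip test. Soybean tender shoots carrying 40-60 healthy apterous adult aphids were dipped in diluted compound for 5 s. Excess fluid was removed, and shoots were kept in a conditioned room. Mortality was scored at 48 h, with testing at 25 ± 1 °C.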

The test system of experiment [17] is Mythimna separata. As to the kind of experiment: Insecticidal activity against fourth-instar larval stage of Mythimna separata (Oriental armyworm) in compound pretreated corn leaves assessed as mortality at 10 mg/kg at 25 +/-1 degC measured after 2 days.

Take `CCOCn1c(-c2ccc(Cl)cc2)c(C#N)c(Br)c1C(F)(F)F` [CHLORFENAPYR]: the 50% lethal concentration (LC50) (as a rule, the concentration lethal to half of the exposed cells or organisms) with Plutella xylostella [1] stood at 1.82 µg/mL (≈ 4.46 µM); with Nephotettix cincticeps [5] it was 26.8 µg/mL (≈ 65.8 µM); in the experiment on Tetranychus cinnabarinus [9], 1.14 µg/mL (≈ 2.8 µM); in the experiment with Aphis fabae [16], 12.2 µg/mL (≈ 30 µM). Further, the mortality (in general, the share of the test organisms that died) at 200 mg/kg in the experiment on Tetranychus cinnabarinus [2] stood at 100%. For the same compound, the RatioLC50 with Nephotettix cincticeps [3], with Plutella xylostella [4], in the experiment on Tetranychus cinnabarinus [8] and in the experiment on Aphis fabae [10] was 1 throughout. Moreover, the mortality at 0.1 mg/kg in the experiment with Culex pipiens pallens [6] came to 100%. Moreover, the mortality at 5 mg/kg with Mythimna separata [7] was determined as 0%. The mortality at 50 mg/kg in the experiment with Tetranychus cinnabarinus [11] was 93%. In addition, in the experiment with Mythimna separata [12], the mortality at 20 mg/kg worked out at 100%. For the same compound, the mortality at 100 mg/kg in the experiment with Tetranychus cinnabarinus [13] came out at 97%. Besides, the mortality at 0.25 mg/kg in the experiment on Culex pipiens pallens [14] was 100%. Also, in the experiment with Culex pipiens pallens [15], the mortality at 0.5 mg/kg worked out at 100%. Moreover, the mortality at 10 mg/kg with Mythimna separata [17] is 100%.

As to `CC(C)CC(=O)OCn1c(-c2ccc(Cl)cc2)c(C#N)c(Br)c1C(F)(F)F`, the LC50 with Plutella xylostella [1] turned out to be 1.88 µg/mL (≈ 4.05 µM); in the experiment on Nephotettix cincticeps [5] it was 34.1 µg/mL (≈ 73.6 µM); with Tetranychus cinnabarinus [9], 0.43 µg/mL (≈ 0.927 µM); with Aphis fabae [16], 17.8 µg/mL (≈ 38.5 µM). In the experiment on Tetranychus cinnabarinus [2], the mortality at 200 mg/kg was determined as 100%. For the same compound, the RatioLC50 worked out at 0.79 in the experiment on Nephotettix cincticeps [3], 0.97 in the experiment on Plutella xylostella [4], 2.65 with Tetranychus cinnabarinus [8] and 0.69 in the experiment on Aphis fabae [10]. The mortality at 0.1 mg/kg in the experiment with Culex pipiens pallens [6] is 100%. Besides, the mortality at 5 mg/kg with Mythimna separata [7] was determined as 0%. The mortality at 50 mg/kg in the experiment on Tetranychus cinnabarinus [11] stood at 100%. The mortality at 20 mg/kg in the experiment with Mythimna separata [12] was found to be 100%. For the same compound, the mortality at 100 mg/kg in the experiment with Tetranychus cinnabarinus [13] was 100%. For the same compound, the mortality at 0.25 mg/kg in the experiment on Culex pipiens pallens [14] worked out at 100%. In addition, the mortality at 0.5 mg/kg in the experiment on Culex pipiens pallens [15] was found to be 100%. For the same compound, in the experiment on Mythimna separata [17], the mortality at 10 mg/kg stood at 100%.

Regarding `CC(Oc1ccc(Cl)cc1)C(=O)OCn1c(-c2ccc(Cl)cc2)c(C#N)c(Br)c1C(F)(F)F` (centres undefined), the mortality at 200 mg/kg with Tetranychus cinnabarinus [2] was determined as 98%. In addition, the mortality at 0.1 mg/kg in the experiment with Culex pipiens pallens [6] was determined as 100%. Besides, the mortality at 5 mg/kg in the experiment on Mythimna separata [7] was found to be 0%. Also, the mortality at 50 mg/kg in the experiment with Tetranychus cinnabarinus [11] came out at 94%. Also, the mortality at 20 mg/kg in the experiment on Mythimna separata [12] turned out to be 100%. In addition, in the experiment with Tetranychus cinnabarinus [13], the mortality at 100 mg/kg was 95%. Besides, the mortality at 0.25 mg/kg in the experiment on Culex pipiens pallens [14] was 100%. Besides, in the experiment on Culex pipiens pallens [15], the mortality at 0.5 mg/kg was 100%. Besides, in the experiment with Mythimna separata [17], the mortality at 10 mg/kg amounted to 80%.

Regarding `N#Cc1c(Br)c(C(F)(F)F)n(COC(=O)c2ccc(Cl)cc2)c1-c1ccc(Cl)cc1`, the mortality at 200 mg/kg with Tetranychus cinnabarinus [2] was determined as 100%. Besides, in the experiment with Culex pipiens pallens [6], the mortality at 0.1 mg/kg was determined as 10%. For the same compound, in the experiment with Mythimna separata [7], the mortality at 5 mg/kg amounted to 10%. Moreover, the mortality at 50 mg/kg in the experiment with Tetranychus cinnabarinus [11] is 100%. Moreover, in the experiment with Mythimna separata [12], the mortality at 20 mg/kg is 100%. The mortality at 100 mg/kg in the experiment with Tetranychus cinnabarinus [13] was found to be 100%. Further, in the experiment on Culex pipiens pallens [14], the mortality at 0.25 mg/kg is 20%. For the same compound, in the experiment on Culex pipiens pallens [15], the mortality at 0.5 mg/kg worked out at 100%. In the experiment on Mythimna separata [17], the mortality at 10 mg/kg is 100%.

In the case of `N#Cc1c(Br)c(C(F)(F)F)n(COC(=O)c2cccc([N+](=O)[O-])c2)c1-c1ccc(Cl)cc1`, the mortality at 200 mg/kg in the experiment on Tetranychus cinnabarinus [2] amounted to 98%. Besides, the mortality at 0.1 mg/kg in the experiment on Culex pipiens pallens [6] is 30%. Further, the mortality at 5 mg/kg in the experiment on Mythimna separata [7] turned out to be 0%. The mortality at 50 mg/kg with Tetranychus cinnabarinus [11] stood at 90%. Further, the mortality at 20 mg/kg in the experiment with Mythimna separata [12] came out at 100%. Moreover, the mortality at 100 mg/kg in the experiment with Tetranychus cinnabarinus [13] was 94%. Further, the mortality at 0.25 mg/kg in the experiment with Culex pipiens pallens [14] was 40%. For the same compound, the mortality at 0.5 mg/kg in the experiment with Culex pipiens pallens [15] came to 80%. Besides, in the experiment on Mythimna separata [17], the mortality at 10 mg/kg worked out at 0%.

On to `CCOC(=O)OCn1c(-c2ccc(Cl)cc2)c(C#N)c(Br)c1C(F)(F)F`, for which the mortality at 200 mg/kg with Tetranychus cinnabarinus [2] is 100%. The mortality at 0.1 mg/kg in the experiment with Culex pipiens pallens [6] was found to be 100%. The mortality at 5 mg/kg in the experiment with Mythimna separata [7] amounted to 0%. In addition, in the experiment on Tetranychus cinnabarinus [11], the mortality at 50 mg/kg was found to be 84%. Besides, the mortality at 20 mg/kg with Mythimna separata [12] turned out to be 100%. Further, in the experiment with Tetranychus cinnabarinus [13], the mortality at 100 mg/kg is 89%. In the experiment on Culex pipiens pallens [14], the mortality at 0.25 mg/kg amounted to 100%. The mortality at 0.5 mg/kg in the experiment on Culex pipiens pallens [15] is 100%. Also, in the experiment with Mythimna separata [17], the mortality at 10 mg/kg worked out at 90%.

Consider `COc1cccc(C(=O)OCn2c(-c3ccc(Cl)cc3)c(C#N)c(Br)c2C(F)(F)F)c1`, for which, in the experiment with Tetranychus cinnabarinus [2], the mortality at 200 mg/kg turned out to be 100%. Moreover, the mortality at 0.1 mg/kg in the experiment with Culex pipiens pallens [6] turned out to be 50%. In the experiment on Mythimna separata [7], the mortality at 5 mg/kg was determined as 0%. In addition, in the experiment on Tetranychus cinnabarinus [11], the mortality at 50 mg/kg was 50%. In addition, the mortality at 20 mg/kg with Mythimna separata [12] amounted to 100%. The mortality at 100 mg/kg in the experiment on Tetranychus cinnabarinus [13] amounted to 65%. The mortality at 0.25 mg/kg in the experiment with Culex pipiens pallens [14] is 65%. Besides, in the experiment on Culex pipiens pallens [15], the mortality at 0.5 mg/kg stood at 100%. Also, the mortality at 10 mg/kg with Mythimna separata [17] stood at 90%.
